In experiment [1] the test system is Candida parapsilosis. Nature of the experiment: Antifungal activity against Candida parapsilosis isolate A assessed as cell wall damage at 4 times MIC by Transmission electron microscopy. Type of experiment: functional, organism-based. An outline of the steps:
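Cells recovered 8 h after a 1-h drug exposure were grown on SDA for 24 h at 35°C. Colonies fixed at 4°C in 0.1 M cacodylate (pH 7.2) with 2% glutaraldehyde and 2% paraformaldehyde, ethanol-dehydrated and embedded in Lowicryl K4M. Thin sections examined by transmission EM.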

The test system of experiment [2] is Candida albicans. Nature of the experiment: Increase in susceptibility to SDS in Candida albicans isolate 1 assessed as cell wall damage at MIC after 1 hr relative to control. The format is functional, organism-based. An outline of the steps:
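Cells recovered 8 h after a 1-h drug exposure were grown in YPD with 1% glucose to exponential phase and adjusted to OD599 0.1. Undiluted culture and 10-fold serial dilutions were spotted onto YPD plates containing SDS (0.01 to 0.04%), then incubated 72 h at 30°C. Growth compared with unexposed control cells; triplicate.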

In experiment [3] the test system is Candida albicans. Nature of the experiment: Antifungal activity against Candida albicans ATCC 90028 by CLSI M27-A3 broth microdilution method. The format is functional. An outline of the steps:
(§1)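 CLSI M27-A3 broth microdilution in RPMI 1640 buffered to pH 7.0 with MOPS. Starting inoculum 0.5 x 10^3 to 2.5 x 10^3 cells/ml, incubated at 35°C. MIC read as the lowest concentration giving >50% growth reduction versus control. Each isolate tested on at least three occasions.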
Background: Broth dilution looks for growth in wells or tubes with falling amounts of substance.

Experiment [4] concerns Pichia kudriavzevii. Description: Antifungal activity against Candida krusei isolate ATCC 6258 assessed as time period for bacterial growth inhibition at 16 times MIC after 1 hr drug exposure. The format is functional. Put shortly:
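Inoculum of about 1 x 10^5 to 5 x 10^5 CFU/ml in MOPS-buffered RPMI (pH 7.0), shaken at 35°C and exposed to drug for 1 h. Cells then washed and centrifuged three times and resuspended in drug-free warm RPMI. Samples plated on SDA at 0, 2, 4, 8, 12, 24 and 48 h, with CFU counted after 48 h at 35°C. Run twice per isolate; values are means.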

Experiment [5] has as its system Candida albicans. Nature of the experiment: Fungicidal activity against Candida albicans isolate S assessed as log reduction in bacterial count at 16 times MIC after drug exposure for 1 hr followed by washout measured after 48 hrs in the absence of drug by PAFE study. The format is functional. An outline of the steps:
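Starting inoculum ~1 x 10^5 to 5 x 10^5 CFU/ml in MOPS-buffered RPMI 1640 (pH 7.0) with drug at multiples of the CLSI M27-A3 MIC. After 1 h at 35°C, cells washed and centrifuged three times at 1,400 x g for 10 min, then resuspended in warm drug-free RPMI. Shaken at 35°C and plated on SDA at 0–48 h; CFU counted after 48 h. Run twice per isolate; means.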

For experiment [6], the system named is Pichia kudriavzevii. Nature of the experiment: Fungicidal activity against Candida krusei isolate ATCC 6258 assessed as log reduction in bacterial count at 4 times MIC after 48 hrs by time-kill analysis. Type of experiment: functional. Particulars: isolate ATCC 6258, 48 h. An outline of the steps: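 Isolates subcultured twice on SDA, suspended to 0.5 McFarland, giving ~1 x 10^5 to 5 x 10^5 CFU/ml in MOPS-buffered RPMI 1640 (pH 7.0) with or without drug at multiples of MIC (MIC by CLSI M27-A3). Tubes shaken at 35°C with continuous drug. Sampled at 0–48 h, diluted 10-fold and plated on SDA; CFU counted after 48 h at 35°C. Run twice per isolate; means.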

The subject of a further experiment is Nakaseomyces glabratus. Description: Antifungal activity against Candida glabrata isolate 2 by CLSI M27-A3 broth microdilution method. Type of experiment: functional. An outline of the steps:
as §1

For experiment [7], the system named is Candida parapsilosis. Nature of the experiment: Fungicidal activity against Candida parapsilosis isolate S assessed as log reduction in bacterial count at 4 times MIC after drug exposure for 1 hr followed by washout measured after 48 hrs in the absence of drug by PAFE study. The note with it: Lodderomyces parapsilosis. Type of experiment: functional. An outline of the steps: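 Inoculum about 1 x 10^5 to 5 x 10^5 CFU/ml in RPMI 1640 (MOPS, pH 7.0) with drug, shaken at 35°C for 1 h. Cells were then washed and centrifuged at 1,400 x g for 10 min (3 cycles) and resuspended in warm drug-free RPMI. Samples plated on SDA at 0, 2, 4, 8, 12, 24 and 48 h; CFU counted after 48 h at 35°C. Run twice per isolate; means.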

Structures are written as SMILES. In brackets after ≈: the same amount, converted by molar mass. Activity calls are given as the source filed them. The rule behind the calls is not given here. Starred links: 1 amine or outer side, 2 acyl side, 3 side chain; linkers in the order of their positions; H or OH if unused. Positions of bridges follow the written chain, without caps; N, C: chain ends. Non-standard residues stand in square brackets, D forms with d. Residues, ends and D or L forms follow the SMILES beside them. *: point of attachment. pTerphenylCO(4''-OnC5H11) = CCCCCOc1ccc(-c2ccc(-c3ccc(C(=O)*)cc3)cc2)cc1; Orn(4R-OH,5R-OH) = O=C([C@H](C[C@@H](O)[C@@H](O)N[*:3])N[*:1])[*:2]; hTyr(3S-OH,4S-OH) = N[C@H](C(=O)O)[C@H](O)[C@@H](O)c1ccc(O)cc1; Pro(3S-OH,4S-Me) = C[C@H]1CN[C@H](C(=O)O)[C@H]1O; Hyp = O=C(O)[C@@H]1C[C@@H](O)CN1

The term MIC denotes the lowest concentration found to suppress growth. A low value points to inhibition by little substance. Regarding `CCCCCOc1ccc(-c2ccc(-c3ccc(C(=O)N[C@H]4C[C@@H](O)[C@@H](O)NC(=O)[C@@H]5[C@@H](O)[C@@H](C)CN5C(=O)[C@H]([C@@H](C)O)NC(=O)[C@H]([C@H](O)[C@@H](O)c5ccc(O)cc5)NC(=O)[C@@H]5C[C@@H](O)CN5C(=O)[C@H]([C@@H](C)O)NC4=O)cc3)cc2)cc1` [ANIDULAFUNGIN] ({pTerphenylCO(4''-OnC5H11)}-[Orn(4R-OH,5R-OH)]T[Hyp][hTyr(3S-OH,4S-OH)]T[Pro(3S-OH,4S-Me)]; lactam 1-C), the outcome with Candida parapsilosis [1] and in the experiment on Candida albicans [2] was Active. Moreover, the MIC in the experiment with Candida albicans [3] and in the experiment with Nakaseomyces glabratus was 0.03 µg/mL (≈ 0.0263 µM) in each case. For the same compound, the Time in the experiment on Pichia kudriavzevii [4] came out at 8 h. Moreover, the log reduction in the experiment with Candida albicans [5] came to 2.52 log CFU/ml; in the experiment on Pichia kudriavzevii [6], 2.94 log CFU/ml; in the experiment with Candida parapsilosis [7], 2.17.

Source of the values: ChEMBL document CHEMBL1671655, “Anidulafungin is fungicidal and exerts a variety of postantifungal effects against Candida albicans, C. glabrata, C. parapsilosis, and C. krusei isolates” (2009).
